# Results of several laboratories.
# Each line is one published result; the experiments were not run side by side.
# CYP2C19: Cytochrome P450 2C19 (CYP2C19, Homo sapiens, UniProt P33261)
SMILES,target or system,assay,system,setting,quantity,value
CC(C)(C)NC(=O)N[C@H](C(=O)N1C[C@H]2[C@@H]([C@H]1C(=O)NC(CC1CCC1)C(=O)C(N)=O)C2(C)C)C(C)(C)C (stereo partly drawn),A549,"cell growth or viability, neutral red",,48 h,CC50,> 100 µM
CCC[C@@](N)(CO)CCc1ccc(OCCCCCC(C)C)cc1,,,"dog, plasma","oral, 2.5 mg/kg",Cmax,69.2 nM
CC(C)C[C@H](NC(=O)[C@@H](NC(=O)/C=C/c1ccccc1F)C(C)C)C(=O)N[C@H](C=O)C[C@@H]1CCCNC1=O,A549,"cell growth or viability, MTT",,24 h,CC50,> 100 µM
CN1CCCCC1Cn1cc(C(=O)c2cc([N+](=O)[O-])ccc2I)c2ccccc21 (racemic),,,"mouse, plasma","intravenous, 25 mg/kg",C0,6 µg/mL
CC(C)C[C@H](NC(=O)[C@@H](NC(=O)c1ccc(Cl)cc1)C(C)C)C(=O)N[C@H](C=O)C[C@@H]1CCCNC1=O,A549,"cell growth or viability, MTT",,24 h,CC50,> 100 µM
COc1cc2c(c(OC)c1OC)-c1ccc(OC)c(=O)cc1[C@@H](NC(C)=O)CC2,HFF-1,"cell growth or viability, resazurin",,72 h,CC50,0.024 µM
C[C@H](NC(=O)/C=C/c1ccccc1)C(=O)N[C@H](C=O)C[C@@H]1CCCNC1=O,A549,"cell growth or viability, MTT",,24 h,CC50,> 100 µM
COC(=O)C1CCN(C(=O)c2ccc(N(C)Cc3cnc4nc(N)nc(N)c4n3)cc2)CC1,CYP2C19,"enzyme activity, inhibitor, luciferase",,10 µM,inhibition,-29.4%
CC(C)C[C@H](NC(=O)[C@H](CC1CCCCC1)NC(=O)/C=C/c1ccccc1)C(=O)N[C@H](C=O)C[C@@H]1CCCNC1=O,A549,"cell growth or viability, MTT",,24 h,CC50,> 100 µM
COC(=O)C1CCN(C(=O)c2ccc(NCc3cnc4nc(N)nc(N)c4n3)cc2)CC1,CYP2C19,"enzyme activity, inhibitor, luciferase",,10 µM,inhibition,-23.4%
CC(C)C[C@H](NC(=O)[C@@H](NC(=O)c1ccoc1)C(C)C)C(=O)N[C@H](C=O)C[C@@H]1CCCNC1=O,A549,"cell growth or viability, MTT",,24 h,CC50,> 100 µM
O=C[C@H](C[C@@H]1CCNC1=O)NC(=O)[C@H](CC1CCCCC1)NC(=O)c1cc2ccccc2[nH]1,,,"dog, plasma","intravenous, 4 mg/kg",Cmax,9770 µg/mL
COC(=O)C(NC(=O)c1cn(CCCCCF)c2ccccc12)C(C)(C)C (stereo not drawn),,,"male Sprague-Dawley rat, plasma","subcutaneous, 200 µg/kg",Tmax,2.83 h
O=S(=O)([O-])c1cccc(P(c2ccccc2)c2ccccc2)c1.[Na+],NIH3T3,"cell growth or viability, resazurin",,18 h,CC50,189 µg/mL
N=c1c2c(-c3ccccc3)c(-c3ccccc3)n(Cc3ccccc3)c2ncn1[C@H]1CC[C@H](O)CC1,,,"male beagle dog, plasma","intravenous, 0.5 mg/kg, single dose",clearance,1.2 mL/min/kg
CCOC(=O)[C@@](C)(O)[C@@H]1C[C@@H](CO[Si](c2ccccc2)(c2ccccc2)C(C)(C)C)O[C@H]1n1cc(F)c(=O)[nH]c1=O,A549,"cell growth or viability, MTT",,42 h,CC50,236 µM
Cc1ncc2n1-c1ccc(Cl)cc1C(c1ccccc1F)=NC2,,metabolic stability,"beagle dog, hepatocytes","1 µM, 4 h",compound remaining,3%
Cl.Cl.O=C(CCN1CCCCC1)c1ccc(-c2ccc(C(=O)CCN3CCCCC3)cc2)cc1,,,"Sprague-Dawley rat, plasma","oral, 50 mg/kg",Tmax,0.65 h
